Test results: PubChem BioAssay AID821 (SRMLSC, 2007)
Activity calls are given as the source filed them.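 The calls were made as follows: active = compounds whose fitted half-maximal concentration for reducing fibroblast viability is 100 µM or lower; inactive = the rest.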

Experiment: inhibition of LL 47 lung fibroblast growth, concentration-response curve, selectivity screen for endothelial cell growth inhibitor project, cellular system, ATP luminescence readout (AID 821);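 also: 100% = median of untreated cell-only wells and 0% = no luminescence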
Settings: LL 47 lung fibroblast viability, ATP luminescence; at 20 µM (top of the series)
Method in brief: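 System: LL 47 human lung fibroblast cells. Timing: overnight cell settling, then 72 h compound exposure at 37 °C. Measured by: CellTiter-Glo luminescence. Evaluation: percent viability relative to untreated wells, EC50 via 4-parameter fit.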

Row | SMILES | viability
1 | CC1CCCC(NC(=O)C2CCN(S(=O)(=O)N3CCC4(CC3)OCCO4)CC2)C1C (stereo not given) | 100% (inactive)
2 | Cc1ccc2[nH]c(=O)c(C3C(C#N)=C(N)Oc4c3ccc3cccnc43)cc2c1 (stereo not given) | 86.9% (inactive)
3 | CC1CCc2sc3nc(N4CCN(CCO)CC4)n4ncnc4c3c2C1 (stereo not given) | 96.4% (inactive)
4 | COc1cc(NC(=O)Nc2ccccc2)c(OC)cc1NC(=O)CN1CCCCC1 | 82.8% (inactive)
5 | Cc1ccc(Cn2c(=S)[nH]c3ccc(N4CCOCC4)cc3c2=O)o1 | 85% (inactive)
6 | O=C(CSc1nnc(-c2cc(-c3cccs3)nc3ccccc23)o1)NC1CCCCC1 | 98.4% (inactive)
7 | CC1=C(C)CS(=O)N(S(=O)(=O)c2ccccc2)C1 (stereo not given) | 86.9% (inactive)
8 | CCCC(=O)Nc1cccc(-c2nc3cc(C)c(C)cc3o2)c1 | 104% (inactive)
9 | COc1cc(-c2nnc(COc3ccc4cc(Br)ccc4c3)o2)cc(OC)c1OC | 127% (inactive)
10 | Cc1cc(Cl)ccc1N=c1ssnc1Cl | 104% (inactive)
11 | Cc1cc(=O)[nH]c2ccc(Cl)cc12 | 102% (inactive)
12 | CC(=O)c1c(C)[nH]c(C(=O)CSc2nnc(-c3ccccc3)n2Cc2ccc3c(c2)OCO3)c1C | 94.2% (inactive)
13 | COc1ccc2cc3cc(C(=O)Nc4ccc5c(c4)OCO5)oc3nc2c1 | 88.3% (inactive)
14 | CCCCCCCCOC(=O)C1=C(C)Nc2nnnn2C1c1cccs1 (stereo not given) | 117% (inactive)
15 | C=CCn1c(O)c(C2=c3ccccc3=NC2=O)s/c1=N/c1nccs1 | 88% (inactive)
16 | CCCOc1ccc(-c2nc(C#N)c(NCCCn3ccnc3)o2)cc1 | 90.9% (inactive)
17 | Cc1ccc(C(C#N)c2ccc(C(=O)c3ccc(F)cc3)cc2)cc1 (stereo not given) | 97.1% (inactive)
18 | CCOC(=O)N1CCN(C(=O)c2nn(-c3ccc(C)cc3)c(=O)c3c2c2ccccc2n3C)CC1 | 100% (inactive)
19 | COc1ccc2cc3cc(C(=O)Nc4ccc5c(c4)OCCO5)oc3nc2c1 | 98.4% (inactive)
20 | CCn1c2c(c3cc(Br)ccc31)CCC/C2=N\O | 85.2% (inactive)
21 | COC(=O)c1c(C)n(-c2ccc(OC)cc2)c2ccc(O)cc12 | 87.7% (inactive)
22 | OCCNc1nc2ccccc2n1-c1ncnc2sc3c(c12)CCC3 | 91.9% (inactive)
23 | COc1cc(N=c2ssnc2Cl)c(OC)cc1Cl | 88.6% (inactive)
24 | Cc1ccccc1N1C(=O)CC(Sc2nnc(-c3ccccc3)o2)C1=O (stereo not given) | 90.5% (inactive)

Row | SMILES | viability
25 | O=C(Nc1cccc(-c2nc3ncccc3o2)c1)c1cc2ccccc2o1 | 116% (inactive)
26 | Clc1ccc(-c2nc(NCCN3CCOCC3)c3ccccc3n2)cc1 | 83.1% (inactive)
27 | COc1ccccc1N1CCN(C(=O)c2ccc(Br)s2)CC1 | 103% (inactive)
28 | OCCN1CCN(c2nc(-c3ccccc3)c3cc(Cl)ccc3n2)CC1 | 85% (inactive)
29 | Cc1cccc(-c2nnc(NC(=O)c3ccc(Cl)cc3)o2)c1 | 87.4% (inactive)
30 | Cc1cccc(C)c1OCC(=O)N=Nc1c(O)[nH]c2ccc(Br)cc12 | 104% (inactive)
31 | Cc1ccc(Cn2c(SCC(=O)Nc3cc(C)on3)nc3ccccc3c2=O)cc1 | 80.1% (inactive)
32 | CCCCOc1ccc(C(=O)OC2CC(C)N(C)CC2C)cc1 (stereo not given) | 96.4% (inactive)
33 | Cc1cc(/C=C2\C(=N)N3C(SCc4ccccc4)=NSC3=NC2=O)c(C)n1Cc1ccccc1 | 92.2% (inactive)
34 | CCOC(=O)c1sc(NC(=O)CSc2nnnn2-c2ccc(C)cc2C)nc1C | 81.2% (inactive)
35 | CCCCC[n+]1ccn(C2=C([O-])c3ccccc3C(=O)/C2=N\S(=O)(=O)c2ccccc2)c1 | 86.4% (inactive)
36 | Cn1c(CNc2cccc(Cl)c2)nnc1SCC(=O)OC1CCCCC1 | 86.7% (inactive)
37 | Cc1ccc2nc(NC(=O)CSc3ncnc4c3oc3ccccc34)sc2c1 | 113% (inactive)
38 | O=C(Cn1cc(C(=O)c2ccccc2F)c2ccccc21)NCc1ccco1 | 104% (inactive)
39 | CCOc1ccc(OCc2ccc(C(=O)NCC3CCCO3)o2)cc1 (stereo not given) | 109% (inactive)
40 | CCOc1cc(C(=O)CSc2nnc(CNc3ccc(Cl)cc3)o2)ccc1NC(=O)CC | 96% (inactive)
41 | Cc1cc(C)n(-c2nc(SCC(=O)N3CCCC3)c3c4c(sc3n2)CCCC4)n1 | 113% (inactive)
42 | O=C1CCn2nc(-c3ccc(Cl)cc3)cc2N1 | 104% (inactive)
43 | Cn1c(=O)cc(SCC(=O)NCC2COc3ccccc3O2)c2ccccc21 (stereo not given) | 104% (inactive)
44 | O=C(CCSc1ccc(Cl)cc1)N1CCN(c2ncccn2)CC1 | 96.4% (inactive)
45 | CCOc1ccc(NC(=O)c2cc3n(n2)C(C(F)(F)F)CC(c2ccco2)N3)cc1 (stereo not given) | 106% (inactive)
46 | O=C(CC1CCCCC1)c1c(O)c2ccccc2oc1=O | 88.5% (inactive)
47 | Oc1ccc2oc3c(c2c1/C=N/n1cnnc1)CCCC3 | 99.5% (inactive)
48 | CCn1c(SCC(N)=O)nnc1-c1ccc2[nH]c(C)c(C)c2c1 | 99.8% (inactive)

Row | SMILES | viability
49 | CCC(C)NC(=O)c1c(N)n(/N=C/c2ccccn2)c2nc3ccccc3nc12 (stereo not given) | 116% (inactive)
50 | COC(=O)c1cc(COc2ccc3c(c2)oc(=O)c2ccccc23)c(C)o1 | 120% (inactive)
51 | CN1C(=O)C(O)(CC(=O)c2cccc(-n3cccc3)c2)c2ccccc21 (stereo not given) | 93.7% (inactive)
52 | Cc1ccc(C)c(N2CCN(CCCNC(=O)Cn3cc4c(n3)CCCCC4)CC2)c1 | 83.3% (inactive)
53 | CC1CCCN(c2oc(-c3cccc4ccccc34)nc2C#N)C1 (stereo not given) | 99.6% (inactive)
54 | CC1(c2ccccc2)CC(C)(C)N2C(=O)C3(C(C#N)=C(N)Oc4cc(O)ccc43)c3cccc1c32 (stereo not given) | 87.7% (inactive)
55 | COC(=O)c1ccccc1NC(=O)c1cc(-c2cccs2)on1 | 90.8% (inactive)
56 | CC(C)(C)NC(=O)c1cnn2c1NC(c1ccc(F)cc1)CC2C(F)(F)F (stereo not given) | 99% (inactive)
57 | Cc1ccc2c(c1)[nH]c1c(N3CCN(Cc4ccccc4)CC3)ncnc12 | 88.3% (inactive)
58 | COc1ccccc1C1CC(c2c(-c3ccccc3)c3cc(Cl)ccc3[nH]c2=O)=NN1S(C)(=O)=O (stereo not given) | 83.6% (inactive)
59 | O=C(CCC1COc2ccccc2O1)Nc1ccc(Cl)cn1 (stereo not given) | 95.5% (inactive)
60 | O=C(Cc1sc(-c2ccccc2Cl)nc1-c1ccccc1)Nc1ccccc1 | 99.7% (inactive)
61 | Cc1cc(C)n(-c2nc(Nc3ccccc3C)nc(-n3nc(C)cc3C)n2)n1 | 97.1% (inactive)
62 | Cc1ccc(S(=O)(=O)c2c(C)nn(C(C)(C)C)c2OC(=O)c2ccco2)cc1 | 108% (inactive)
63 | CCOC(=O)c1sc(NC(=O)CSc2nnnn2-c2ccc(C)c(C)c2)nc1C | 83.3% (inactive)
64 | Cn1c(=O)c2c(ncn2CC(=O)Nc2nc(-c3ccccc3Cl)cs2)n(C)c1=O | 110% (inactive)
65 | Cc1cc(Cl)ccc1OCCCC(N)=O | 95% (inactive)
66 | COc1ccc(CCn2c(=S)[nH]c3cc(C(=O)NCc4ccco4)ccc3c2=O)cc1OC | 108% (inactive)
67 | CC1=C(SCCC#N)S/C(=C2\SC(C)=C(SCCC#N)S2)S1 | 112% (inactive)
68 | COc1ccc(CCNC(=O)c2ccc3c(=O)n(Cc4ccco4)c(=S)[nH]c3c2)cc1OC | 112% (inactive)
69 | CCn1nc(C(=O)NC2=NCCS2)c2ccccc2c1=O | 103% (inactive)
70 | Clc1cnc(N/N=C/c2cccs2)c(Cl)c1 | 88.3% (inactive)
71 | Nc1c(C(=O)Nc2ccc3c(c2)OCCO3)nnn1CCc1ccccc1 | 82.1% (inactive)
72 | COc1ccccc1N1CCN(CC(=O)c2c(C)[nH]c3cc(C)ccc23)CC1 | 86.8% (inactive)

Row | SMILES | viability
73 | Cn1c(SCC(=O)Nc2ccc(N3CCOCC3)cc2)nnc1-c1ccccc1 | 109% (inactive)
74 | Cc1ccc2[nH]c3c(N4CCN(Cc5ccc6c(c5)OCO6)CC4)ncnc3c2c1 | 88.1% (inactive)
75 | Nc1nc2ccccc2n1/N=C/c1ccc(-c2ccccc2)o1 | 111% (inactive)
76 | Cn1nnc(NC(=O)CSc2ccc(Cl)cc2)n1 | 125% (inactive)
77 | Cc1ccc(C(=O)Nc2ncc(Cc3ccc(F)cc3)s2)o1 | 117% (inactive)
78 | CCOC(=O)c1c(OCC)[nH]c2c1cc(O)c1ccccc12 | 117% (inactive)
79 | N#C/C(=C/c1ccc(N2CCCCCC2)o1)c1ccc(Cl)cc1 | 100% (inactive)
80 | CCCCCn1c(CN2CCN(c3cc(Cl)ccc3C)CC2)nc2c1c(=O)[nH]c(=O)n2C | 81.2% (inactive)
81 | COC(=O)c1ccc(NC(=O)Nc2ccc(F)c(Cl)c2)cc1 | 106% (inactive)
82 | COc1ccc(-c2cn3c(C)c(C(=O)Nc4cccc(NC(C)=O)c4)sc3n2)cc1 | 109% (inactive)
83 | O=C(NCc1ccc2c(c1)OCO2)C1CCC(CNS(=O)(=O)c2cccc3nsnc23)CC1 (stereo not given) | 106% (inactive)
84 | COc1ccc(CN2CCn3ncc(C(=O)Nc4cc(C)cc(C)c4)c3C2=O)cc1 | 105% (inactive)
85 | C=C(C)COc1ccc(-c2n[nH]c(C)c2Oc2ccccc2OC)c(O)c1 | 94.7% (inactive)
86 | CCOC(=O)c1cc2c(N)c(C(=O)c3cc(C#N)c(SC)nc3C)sc2nc1C | 101% (inactive)
87 | COc1ccc(NC(=O)CSc2nnc(-c3cccs3)n2-c2ccccc2)cc1 | 105% (inactive)
88 | Cc1ccc2c(c1)c1c(n2CC(O)Cn2c(C)nc3ccccc32)/C(=N\O)CCC1 (stereo not given) | 89.6% (inactive)
89 | COc1ccc(-c2cc(C(=O)Nc3cc(C)n(Cc4ccc(Cl)cc4)n3)no2)cc1OC | 102% (inactive)
90 | Cc1cc(/C=N/n2cnnc2)c(C)n1-c1ccc(OCc2ccc(Cl)cc2Cl)cc1 | 86.5% (inactive)
91 | COc1ccc2[nH]c(=O)c(CN(C3CCCCC3)C(c3nnnn3Cc3ccco3)C(C)C)cc2c1 (stereo not given) | 83.2% (inactive)
92 | CCOC(=O)CNC(=O)C(=O)c1c(O)[nH]c2ccccc12 | 96.6% (inactive)
93 | Clc1ccccc1-c1ccc(/C=N/n2cnnc2)o1 | 111% (inactive)
94 | COc1ccc2cc3cc(C(=O)NCCc4ccc(OC)c(OC)c4)oc3nc2c1 | 109% (inactive)
95 | O=C(Nc1ccccc1)c1cccc(-c2nnc(-c3ccccc3)o2)c1 | 102% (inactive)
